Broadly, the mortality is the percentage killed.

The first assay relates to Tetranychus cinnabarinus. Description: Acaricidal activity against eggs of Tetranychus cinnabarinus (carmine spider mite) in sieva bean leaves assessed as mortality at 2.5 mg/kg at 25 +/-1 degC treated for 3 secs measured after 4 days. Format: functional. The settings on record: 96 h.
Take `Cc1cc(C)c(C2=C(OC(=O)C(=O)Oc3ccccc3)C3(CCCC3)OC2=O)c(C)c1`: the mortality at 2.5 mg/kg stood at 100%.

On to `Cc1cc(C)c(C2=C(OC(=O)C(=O)Oc3ccc(Cl)cc3)C3(CCCC3)OC2=O)c(C)c1`, for which the mortality at 2.5 mg/kg was found to be 100%.

Take `Cc1cc(C)c(C2=C(OC(=O)C(=O)Oc3ccc(C(C)(C)C)cc3)C3(CCCC3)OC2=O)c(C)c1`: the mortality at 2.5 mg/kg was found to be 70%.

The next assay has as its system Mythimna separata. Description: Stomach toxicity against fourth-instar larval stage of Mythimna separata (Oriental armyworm) in compound-pretreated corn leaves assessed as mortality at 50 mg/kg at 25 +/-1 degC after 4 days. The assay is classed as functional.
Settings: not given
The essentials: (§1)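 Foliar application to oriental armyworm. Single corn leaves were laid on moistened filter paper in Petri dishes. Bioassays were run at 25 ± 1 °C.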
Consider `Cc1cc(C)c(C2=C(OC(=O)C(=O)Oc3ccccc3)C3(CCCC3)OC2=O)c(C)c1`, for which the mortality at 50 mg/kg was found to be 0%.

The test system of a further assay is Ostrinia nubilalis. As to the kind of experiment: Stomach toxicity against third-instar larval stage of Ostrinia nubilalis (European corn borer) in corn leaves assessed as mortality at 600 mg/kg at 25 +/-1 degC treated for 3-5 secs before larval infestation after 4 days by leaf-dip method. Format: functional. The settings on record: 96 h. In short, it runs like this:
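Corn leaf disks (about 5 cm) were dipped for 3–5 s and air-dried. Each disk was placed in a 7 cm glass vessel with 10 third-instar corn borer larvae. Percentage mortality was scored 4 days after treatment. Controls were acetone-treated leaves. Run at 25 ± 1 °C.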
As for `Cc1cc(C)c(C2=C(OC(=O)C(=O)Oc3ccccc3)C3(CCCC3)OC2=O)c(C)c1`, the mortality at 600 mg/kg worked out at 60%.

In the case of `Cc1cc(C)c(C2=C(OC(=O)C(=O)Oc3ccc(Cl)cc3)C3(CCCC3)OC2=O)c(C)c1`, the mortality at 600 mg/kg was determined as 50%.

Regarding `Cc1cc(C)c(C2=C(OC(=O)C(=O)Oc3ccc(C(C)(C)C)cc3)C3(CCCC3)OC2=O)c(C)c1`, the mortality at 600 mg/kg turned out to be 10%.

In the next assay the test system is Tetranychus cinnabarinus. Description: Acaricidal activity against eggs of Tetranychus cinnabarinus (carmine spider mite) in sieva bean leaves assessed as mortality at 0.5 mg/kg at 25 +/-1 degC treated for 3 secs measured after 4 days. The note with it: 96 h. Format: functional.
For the compound `Cc1cc(C)c(C2=C(OC(=O)C(=O)Oc3ccccc3)C3(CCCC3)OC2=O)c(C)c1`, the mortality at 0.5 mg/kg was 50%.

Turning to `Cc1cc(C)c(C2=C(OC(=O)C(=O)Oc3ccc(Cl)cc3)C3(CCCC3)OC2=O)c(C)c1`, the mortality at 0.5 mg/kg worked out at 80%.

The test system of the next assay is Mythimna separata. As to the kind of experiment: Stomach toxicity against fourth-instar larval stage of Mythimna separata (Oriental armyworm) in compound-pretreated corn leaves assessed as mortality at 600 mg/kg at 25 +/-1 degC after 4 days. The assay is classed as functional.
Settings: not given
The essentials:
as §1
`Cc1cc(C)c(C2=C(OC(=O)C(=O)Oc3ccc(Cl)cc3)C3(CCCC3)OC2=O)c(C)c1`: the mortality at 600 mg/kg amounted to 70%.

For `Cc1cc(C)c(C2=C(OC(=O)C(=O)Oc3ccc(C(C)(C)C)cc3)C3(CCCC3)OC2=O)c(C)c1`, the mortality at 600 mg/kg was 80%.

The test system of another assay is Tetranychus cinnabarinus. Description: Acaricidal activity against eggs of Tetranychus cinnabarinus (carmine spider mite) in sieva bean leaves assessed as mortality at 0.25 mg/kg at 25 +/-1 degC treated for 3 secs measured after 4 days. The assay is classed as functional. The note with it: 96 h.
Regarding `Cc1cc(C)c(C2=C(OC(=O)C(=O)Oc3ccc(Cl)cc3)C3(CCCC3)OC2=O)c(C)c1`, the mortality at 0.25 mg/kg is 60%.

For the next assay, the system named is Tetranychus cinnabarinus. As to the kind of experiment: Acaricidal activity against eggs of Tetranychus cinnabarinus (carmine spider mite) in sieva bean leaves assessed as mortality at 5 mg/kg at 25 +/-1 degC treated for 3 secs measured after 4 days. The assay is classed as functional. The settings on record: 96 h.
Consider `Cc1cc(C)c(C2=C(OC(=O)C(=O)Oc3ccccc3)C3(CCCC3)OC2=O)c(C)c1`, for which the mortality at 5 mg/kg is 100%.

With `Cc1cc(C)c(C2=C(OC(=O)C(=O)Oc3ccc(Cl)cc3)C3(CCCC3)OC2=O)c(C)c1`, the mortality at 5 mg/kg was determined as 100%.

`Cc1cc(C)c(C2=C(OC(=O)C(=O)Oc3ccc(C(C)(C)C)cc3)C3(CCCC3)OC2=O)c(C)c1`: the mortality at 5 mg/kg was 90%.

Another assay deals with Tetranychus cinnabarinus. As to the kind of experiment: Acaricidal activity against larvae of Tetranychus cinnabarinus (carmine spider mite) in sieva bean leaves assessed as mortality at 1 mg/kg at 25 +/-1 degC treated for 3 secs measured after 4 days. The settings on record: 96 h. Format: functional.
Regarding `Cc1cc(C)c(C2=C(OC(=O)C(=O)Oc3ccccc3)C3(CCCC3)OC2=O)c(C)c1`, the mortality at 1 mg/kg was 50%.

For the compound `Cc1cc(C)c(C2=C(OC(=O)C(=O)Oc3ccc(Cl)cc3)C3(CCCC3)OC2=O)c(C)c1`, the mortality at 1 mg/kg came out at 60%.

Consider `Cc1cc(C)c(C2=C(OC(=O)C(=O)Oc3ccc(C(C)(C)C)cc3)C3(CCCC3)OC2=O)c(C)c1`, for which the mortality at 1 mg/kg came out at 60%.

Another assay has as its system Tetranychus cinnabarinus. Description: Acaricidal activity against larvae of Tetranychus cinnabarinus (carmine spider mite) in sieva bean leaves assessed as mortality at 0.5 mg/kg at 25 +/-1 degC treated for 3 secs measured after 4 days. Format: functional. The settings on record: 96 h.
Take `Cc1cc(C)c(C2=C(OC(=O)C(=O)Oc3ccccc3)C3(CCCC3)OC2=O)c(C)c1`: the mortality at 0.5 mg/kg was determined as 20%.

Regarding `Cc1cc(C)c(C2=C(OC(=O)C(=O)Oc3ccc(Cl)cc3)C3(CCCC3)OC2=O)c(C)c1`, the mortality at 0.5 mg/kg was found to be 0%.

In the case of `Cc1cc(C)c(C2=C(OC(=O)C(=O)Oc3ccc(C(C)(C)C)cc3)C3(CCCC3)OC2=O)c(C)c1`, the mortality at 0.5 mg/kg stood at 40%.

The next assay concerns Helicoverpa armigera. Description: Stomach toxicity against third-instar larval stage of Helicoverpa armigerain compound-pretreated corn leaves assessed as mortality at 600 mg/kg at 25 +/-1 degC after 4 days by leaf-dip method.
Settings: not given
Format: functional. The essentials:
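Leaf-dip assay on cotton bollworm. Corn leaves were dipped in test solution and air-dried. The treated pieces were placed individually into 24-hole boxes. Run at 25 ± 1 °C.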
`Cc1cc(C)c(C2=C(OC(=O)C(=O)Oc3ccccc3)C3(CCCC3)OC2=O)c(C)c1`: the mortality at 600 mg/kg turned out to be 20%.

Take `Cc1cc(C)c(C2=C(OC(=O)C(=O)Oc3ccc(Cl)cc3)C3(CCCC3)OC2=O)c(C)c1`: the mortality at 600 mg/kg worked out at 30%.

Turning to `Cc1cc(C)c(C2=C(OC(=O)C(=O)Oc3ccc(C(C)(C)C)cc3)C3(CCCC3)OC2=O)c(C)c1`, the mortality at 600 mg/kg is 10%.

Another assay has as its system Mythimna separata. As to the kind of experiment: Stomach toxicity against fourth-instar larval stage of Mythimna separata (Oriental armyworm) in compound-pretreated corn leaves assessed as mortality at 100 mg/kg at 25 +/-1 degC after 4 days. Format: functional.
Settings: not given
In short, it runs like this:
as §1
`Cc1cc(C)c(C2=C(OC(=O)C(=O)Oc3ccccc3)C3(CCCC3)OC2=O)c(C)c1`: the mortality at 100 mg/kg came to 100%.

Another assay relates to Tetranychus cinnabarinus. As to the kind of experiment: Acaricidal activity against larvae of Tetranychus cinnabarinus (carmine spider mite) in sieva bean leaves assessed as mortality at 10 mg/kg at 25 +/-1 degC treated for 3 secs measured after 4 days. Format: functional. The note with it: 96 h.
Regarding `Cc1cc(C)c(C2=C(OC(=O)C(=O)Oc3ccccc3)C3(CCCC3)OC2=O)c(C)c1`, the mortality at 10 mg/kg turned out to be 100%.

For the compound `Cc1cc(C)c(C2=C(OC(=O)C(=O)Oc3ccc(Cl)cc3)C3(CCCC3)OC2=O)c(C)c1`, the mortality at 10 mg/kg was 100%.

Regarding `Cc1cc(C)c(C2=C(OC(=O)C(=O)Oc3ccc(C(C)(C)C)cc3)C3(CCCC3)OC2=O)c(C)c1`, the mortality at 10 mg/kg amounted to 100%.

Another assay concerns Plutella xylostella. Description: Stomach toxicity against third-instar larval stage of Plutella xylostella (diamondback moth) in cabbage leaves assessed as mortality at 200 mg/kg at 25 +/-1 degC treated for 3 secs before larval infestation after 4 days by leaf-dip method. The assay is classed as functional. The note with it: 96 h. The essentials:
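Cabbage leaf disks (6 cm × 2 cm) were dipped in test solution for 3 s and air-dried. Each disk was placed in a glass tube and given seven third-instar diamondback moth larvae. Percentage mortality was scored after 4 days. Controls were water and dimethylformamide. Each treatment was done three times at 25 ± 1 °C.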
On to `Cc1cc(C)c(C2=C(OC(=O)C(=O)Oc3ccccc3)C3(CCCC3)OC2=O)c(C)c1`, for which the mortality at 200 mg/kg came out at 60%.

A further assay concerns Tetranychus cinnabarinus. Description: Acaricidal activity against eggs of Tetranychus cinnabarinus (carmine spider mite) in sieva bean leaves assessed as mortality at 1 mg/kg at 25 +/-1 degC treated for 3 secs measured after 4 days. Format: functional. The settings on record: 96 h.
On to `Cc1cc(C)c(C2=C(OC(=O)C(=O)Oc3ccccc3)C3(CCCC3)OC2=O)c(C)c1`, for which the mortality at 1 mg/kg is 70%.

On to `Cc1cc(C)c(C2=C(OC(=O)C(=O)Oc3ccc(Cl)cc3)C3(CCCC3)OC2=O)c(C)c1`, for which the mortality at 1 mg/kg turned out to be 90%.

Take `Cc1cc(C)c(C2=C(OC(=O)C(=O)Oc3ccc(C(C)(C)C)cc3)C3(CCCC3)OC2=O)c(C)c1`: the mortality at 1 mg/kg stood at 50%.

In a further assay the test system is Tetranychus cinnabarinus. Description: Acaricidal activity against larvae of Tetranychus cinnabarinus (carmine spider mite) in sieva bean leaves assessed as mortality at 5 mg/kg at 25 +/-1 degC treated for 3 secs measured after 4 days. The assay is classed as functional. The settings on record: 96 h.
For `Cc1cc(C)c(C2=C(OC(=O)C(=O)Oc3ccccc3)C3(CCCC3)OC2=O)c(C)c1`, the mortality at 5 mg/kg was determined as 90%.

With `Cc1cc(C)c(C2=C(OC(=O)C(=O)Oc3ccc(Cl)cc3)C3(CCCC3)OC2=O)c(C)c1`, the mortality at 5 mg/kg was 90%.

Consider `Cc1cc(C)c(C2=C(OC(=O)C(=O)Oc3ccc(C(C)(C)C)cc3)C3(CCCC3)OC2=O)c(C)c1`, for which the mortality at 5 mg/kg is 90%.

The next assay deals with Tetranychus cinnabarinus. As to the kind of experiment: Acaricidal activity against larvae of Tetranychus cinnabarinus (carmine spider mite) in sieva bean leaves assessed as mortality at 2.5 mg/kg at 25 +/-1 degC treated for 3 secs measured after 4 days. Format: functional. The settings on record: 96 h.
Take `Cc1cc(C)c(C2=C(OC(=O)C(=O)Oc3ccccc3)C3(CCCC3)OC2=O)c(C)c1`: the mortality at 2.5 mg/kg stood at 80%.

For `Cc1cc(C)c(C2=C(OC(=O)C(=O)Oc3ccc(Cl)cc3)C3(CCCC3)OC2=O)c(C)c1`, the mortality at 2.5 mg/kg stood at 70%.

As for `Cc1cc(C)c(C2=C(OC(=O)C(=O)Oc3ccc(C(C)(C)C)cc3)C3(CCCC3)OC2=O)c(C)c1`, the mortality at 2.5 mg/kg was 90%.
